Drawing on ChEMBL document CHEMBL1140467, “Small molecule ago-allosteric modulators of the human glucagon-like peptide-1 (hGLP-1) receptor” (Bioorg Med Chem Lett, 2007), this text covers Emax, EC50 and Activity for 42 compounds.

pEC50: −log10 of the molar value. Activity calls are given as the source filed them. The rule behind the calls is not given here.

For orientation: Emax means the greatest response seen or fitted, relative to the assay's reference.

Test [1] concerns the target T1, Glucagon-like peptide 1 receptor (Homo sapiens, UniProt P43220). As to the kind of experiment: Agonist activity at human GLP1 assessed as stimulation of cAMP relative to cAMP. Type of test: functional. Summed up: (§1)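 cAMP production was measured in a membrane-based assay at the human GLP-1 receptor. Potency is reported as EC50 and efficacy as Emax (%).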
For test [2], the target named is T1, Glucagon-like peptide 1 receptor. In words: Agonist activity at human GLP1 assessed as stimulation of cAMP. Type of test: functional. Summed up:
as §1

For test [3] the target is unchanged. As to the kind of experiment: Effect on augmentation of [125]GLP1 binding to human GLP1. Conditions: read-out: IC50 (the source's name). Summed up: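 Test agents were incubated with human GLP-1 receptor and GLP-1, and the rise in GLP-1 binding was followed across agent concentrations. IC50 is the agent concentration giving 50% of its maximal augmentation of GLP-1 binding.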

The subject of test [4] is Pancreas. In words: Effect on release of insulin in perfused rat pancreas. The test is classed as functional, tissue-based.
For test [5], the species on record is Mus musculus. As to the kind of experiment: Effect on release of insulin in mouse islets. The test is classed as functional.

T1 sequence (P43220 whole entry): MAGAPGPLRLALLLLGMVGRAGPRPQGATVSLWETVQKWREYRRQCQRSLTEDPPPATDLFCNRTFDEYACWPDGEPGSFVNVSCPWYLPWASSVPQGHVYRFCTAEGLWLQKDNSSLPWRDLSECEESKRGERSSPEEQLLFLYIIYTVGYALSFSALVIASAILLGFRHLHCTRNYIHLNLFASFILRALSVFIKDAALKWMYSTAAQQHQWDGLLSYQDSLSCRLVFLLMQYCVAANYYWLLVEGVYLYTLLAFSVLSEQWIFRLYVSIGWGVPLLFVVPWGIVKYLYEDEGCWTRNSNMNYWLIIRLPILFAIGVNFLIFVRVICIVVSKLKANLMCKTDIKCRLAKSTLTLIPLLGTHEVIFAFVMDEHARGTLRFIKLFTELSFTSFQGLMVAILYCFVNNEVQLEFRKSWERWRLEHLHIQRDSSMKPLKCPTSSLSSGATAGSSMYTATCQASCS

Consider `CCOP(=O)(OCC)c1nc2cc(Cl)c(Cl)cc2nc1C(F)(F)F`, for which the Emax in test [1] was < 2%.

With `CC(C)c1nc2cc(Cl)c(Cl)cc2nc1S(=O)(=O)Cc1ccc(S(=O)(=O)CC2CC2)cc1`, the Emax in test [1] turned out to be 64%. Also, the pEC50 in test [2] is 5.48.

Regarding `CC(C)n1c(S(C)(=O)=O)nc2cc(Cl)c(Cl)cc21`, the outcome in test [2] was inactive.

For `CCN(CC)C(=O)c1nc2cc(Cl)c(Cl)cc2nc1C(C)C`, the pEC50 in test [3] is < 5.00. Moreover, the Emax in test [1] was < 2%.

With `CC(C)c1nc2cc(Cl)c(Cl)cc2nc1S(=O)(=O)Cc1ccc(S(C)(=O)=O)cc1`, the pEC50 is 6.34 in test [3] and 5.92 in test [2]. The Emax in test [1] was determined as 63%.

For `CC(C)c1nc2cc(Cl)c(Cl)cc2nc1S(=O)(=O)CCC1OCCO1`, the pEC50 in test [3] is 6.26; in test [2], 5.52. Also, in test [1], the Emax came out at 71%.

Regarding `CC(C)c1nc2cc(Cl)c(Cl)cc2nc1S(C)(=O)=O`, the pEC50 in test [3] was 6.60; in test [2], 5.30. In addition, the Emax in test [1] was determined as 35%.

With `CCCc1nc2cc(Cl)c(Cl)cc2nc1S(C)(=O)=O`, the values for the pEC50 in test [3] and in test [2] were 6.39 and 5.92, respectively. In addition, in test [1], the Emax is 68%.

Take `CCOC(=O)c1nc2cc(Cl)c(Cl)cc2nc1S(C)(=O)=O`: the pEC50 in test [3] was 5.51; in test [2] it was < 5.00. Further, the maximal effect (Emax) in test [1] was found to be 24%.

On to `CC(=O)NNc1nc2cc(Cl)c(Cl)cc2nc1S(C)(=O)=O`, for which the Emax in test [1] turned out to be 32%. Further, the pEC50 in test [2] is 4.85.

Regarding `CS(=O)(=O)c1nc2cc(Cl)c(Cl)cc2nc1N`, in test [1], the maximal response (Emax) was determined as 24%. Further, the pEC50 in test [2] was 5.20.

For `Cc1nnc([S+]([O-])c2nc3cc(Cl)c(Cl)cc3nc2C(C)C)s1` (stereo unspecified), in test [1], the Emax stood at 19%. The pEC50 in test [2] was 5.29.

On to `CON(C)c1nc2cc(Cl)c(Cl)cc2nc1S(C)(=O)=O`, for which the Emax in test [1] was found to be 52%. In addition, the pEC50 in test [2] was 5.59.

Consider `CCCc1nc2cc(C)c(C)cc2nc1S(C)(=O)=O`, for which the Emax in test [1] is < 2%.

In the case of `CS(=O)(=O)c1nc2cc(Cl)c(Cl)cc2nc1N1CCCC1`, the Emax in test [1] amounted to 72%. Moreover, the pEC50 in test [2] was 5.66.

In the case of `COC(=O)CCNS(=O)(=O)c1ccc(CS(=O)(=O)c2nc3cc(Cl)c(Cl)cc3nc2C(C)C)cc1`, in test [1], the Emax came to 65%. Besides, the pEC50 in test [2] was 5.31.

Turning to `COC(=O)c1cc2cc(Cl)c(Cl)cc2nc1S(C)(=O)=O`, the outcome in test [2] was inactive.

`CC(C)c1nc2cc(Cl)c(Cl)cc2nc1O`: the Emax in test [1] is < 2%.

For the compound `CCCc1nc2cc(OC)c(OC)cc2nc1S(C)(=O)=O`, the Emax in test [1] is < 2%.

In the case of `CS(=O)(=O)c1nc2cc(Cl)c(Cl)cc2nc1NC1CCS(=O)(=O)C1` (stereo unspecified), the Emax in test [1] turned out to be 43%. Moreover, the pEC50 in test [2] was 5.85.

Consider `CC(C)Nc1nc2cc(Cl)c([N+](=O)[O-])c(C(F)(F)F)c2nc1S(C)(=O)=O`, for which the Emax in test [1] amounted to 31%. Moreover, in test [2], the pEC50 is 5.30.

For `CN(C)c1nc2cc(Cl)c(Cl)cc2nc1S(C)(=O)=O`, the figures for the pEC50 in test [3] and in test [2] were 6.28 and 5.66, respectively. Further, the maximal effect (Emax) in test [1] turned out to be 47%.

As for `O=S1(=O)CCCc2nc3cc(Cl)c(Cl)cc3nc21`, in test [2], the outcome was inactive.

For the compound `Cc1nnc(S(=O)(=O)c2nc3cc(Cl)c(Cl)cc3nc2C(C)C)s1`, in test [1], the Emax was determined as 47%. The pEC50 in test [2] is 6.00.

As for `CCC(C)Nc1nc2cc(Cl)c([N+](=O)[O-])cc2nc1S(C)(=O)=O` (stereo unspecified), the Emax in test [1] came to 44%. In addition, the pEC50 in test [2] is 5.37.

For the compound `CS(=O)(=O)c1nc2cc(Cl)c(Cl)cc2nc1NC1CCCc2ccccc21` (stereo unspecified), the Emax in test [1] was 69%. For the same compound, in test [2], the pEC50 was 6.36.

On to `CC(C)(C)Nc1nc2c(Cl)cc(C(F)(F)F)cc2nc1S(C)(=O)=O`, for which the Emax in test [1] is 42%. In test [2], the pEC50 was 5.66.

In the case of `CC(C)(C)Nc1nc2cc(Cl)c(Cl)cc2nc1S(C)(=O)=O`, the result in test [4] and in test [5] was Active. Also, the Emax in test [1] came out at 85%. For the same compound, the pEC50 in test [2] is 6.81.

Turning to `CS(=O)(=O)c1nc2cc(Cl)c(Cl)cc2nc1N1CCC(=O)N1`, in test [1], the Emax is 38%. The pEC50 in test [2] is 4.85.

Turning to `CCNc1nc2cc(Cl)c(Cl)cc2nc1S(C)(=O)=O`, the pEC50 in test [3] was 6.96; in test [2], 6.14. Besides, the Emax in test [1] is 46%.

In the case of `CC(C)Sc1nc2cc(Cl)c(Cl)cc2nc1S(C)(=O)=O`, the Emax in test [1] was 46%.

Regarding `CC(C)N(C)c1nc2cc(Cl)c(Cl)cc2nc1S(C)(=O)=O`, the pEC50 in test [3] was 6.34; in test [2], 5.74. The Emax in test [1] stood at 75%.

As for `CC(C)c1nc2cc(Cl)c(Cl)cc2nc1[S+](C)[O-]` (stereo unspecified), the pEC50 in test [3] is 5.96; in test [2] it was 4.52. The Emax in test [1] turned out to be 29%.

For the compound `CCC(C)Nc1nc2cc(Cl)c(Cl)cc2nc1S(C)(=O)=O` (stereo unspecified), the Emax in test [1] came to 94%. For the same compound, the pEC50 in test [2] was 6.76.

In the case of `CCOC(=O)c1nc2cc(Cl)c(Cl)cc2nc1C(F)(F)F`, the Emax in test [1] was < 2%.

With `CC(C)Nc1nc2c([N+](=O)[O-])c(Cl)c(Cl)cc2nc1S(C)(=O)=O`, in test [1], the Emax turned out to be 38%. The pEC50 in test [2] is 5.82.

Turning to `CC(=O)NCCNc1nc2cc(Cl)c(Cl)cc2nc1S(C)(=O)=O`, the Emax in test [1] came out at 22%. Moreover, in test [2], the pEC50 was 5.15.

Regarding `N#Cc1nc2cc(Cl)c(Cl)cc2nc1C(F)(F)F`, the Emax in test [1] was < 2%.

In the case of `Nc1nc2cc(Cl)c(Cl)cc2nc1C(F)(F)F`, the Emax in test [1] is < 2%.

Regarding `CC(C)Nc1nc2cc(Cl)c(Cl)cc2nc1S(C)(=O)=O`, the pEC50 is 6.97 in test [3] and 6.67 in test [2]. Further, the Emax in test [1] was determined as 82%.

Regarding `CC(C)C(=O)c1nc2cc(Cl)c(Cl)cc2nc1C(C)C`, the pEC50 in test [3] is < 5.00. Besides, the Emax in test [1] was < 2%.

As to `CS(=O)(=O)c1nc2cc(Cl)c(Cl)cc2nc1C(F)(F)F`, the results for the pEC50 in test [3] and in test [2] were 7.04 and 5.59, respectively. The Emax in test [1] was 40%.
